Consider nine molecules from ChEMBL document CHEMBL1127672, “Synthesis and biological evaluation of 2',3'-dideoxy-L-pyrimidine nucleosides as potential antiviral agents against human immunodeficiency virus (HIV) and hepatitis B virus (HBV)” (J Med Chem, 1994).

SMILES strings stand for the structures.

The subject of one assay is Hepatoma cell line. The assay is described as follows: The compound was tested for antiviral activity against Hepatitis B virus in human hepatoma cells. The format is functional. To be noted: read-out: ED50 (the source's name). The method, boiled down: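 HBV-carrying human hepatoma 2.2.15 cells, six-day-old cultures in MEM with Earle's salts and 10% FBS, given varying drug concentrations for 3 days, medium renewed with same drug for a further 3 days; virions in harvested medium PEG-precipitated, viral DNA measured by Southern analysis against untreated controls; ED50 = 50% inhibition.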

Assay [1] deals with CCRF-CEM. Kind of assay: Concentration of compound required to inhibit the synthesis of mitochondrial DNA (mt DNA) in human CCRF-CEM T-lymphoblastic leukemia cells. The class given is functional, cell-based. The method, boiled down:
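CEM cells exposed to varying drug concentrations, collected, washed in PBS, lysed in 10 mM Tris-HCl pH 7.0 by freeze-thaw; RNase A (10 μg/mL final) then proteinase K for 1 h; DNA blotted onto nylon after NaI addition and boiling 10 min. IC50 = concentration inhibiting mt DNA synthesis by 50%.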

In the next assay the test system is MT2. The assay is described as follows: The compound was tested for antiviral activity against HIV-1 in MT-2 cells. The format is functional, Homo sapiens. The settings on record: read-out: ED50 (the source's name). The method, boiled down:
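MT-2 cells (1 × 10^4/well, triplicate) in RPMI 1640 with 10% dialysed FBS infected with HIV-1 HTLV-IIIB at 0.1 TCID50/cell (0.01 for one compound), immediately added to serial drug dilutions; after 5 days, MTT read at A595; % protection versus infected and uninfected no-drug controls; ED50 from log plots.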

Assay [2] has as its system CCRF-CEM. Kind of assay: In vitro cytotoxicity against human CCRF-CEM T-lymphoblastic leukemia cells was determined. The format is functional, cell-based. The gist of the method:
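CCRF-CEM suspension cultures in RPMI 1640 plus 10% horse serum, 37 °C, 5% CO2; exponential-phase cells at 2 × 10^4 cells/mL given various concentrations; cell numbers counted after 3 days versus drug-free control; 50% value read from plot of cell number against concentration.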

The mark [3] stands for this setting: Homo sapiens, Hepatoma cell line.

On to `Nc1ccn([C@H]2CC[C@@H](CO)O2)c(=O)n1` (stereo in doubt; form 3) [ZALCITABINE], for which the EC50 with Hepatoma cell line stood at 0.01 µM; in the assay with MT2, 5 µM. Further, the IC50 was over 100 µM in the assay with CCRF-CEM [1] (ccrf-cem) and 70 µM with CCRF-CEM [2] (ccrf-cem).

For the molecule `Nc1nc(=O)n([C@@H]2CC[C@H](CO)O2)cc1F` (stereo in doubt; form 1), the EC50 in the assay with Hepatoma cell line was determined as 10 µM; in the assay with MT2, 2 µM. This molecule also gave an IC50 in the assay on CCRF-CEM [2] (ccrf-cem) of 2 µM.

For the molecule `Cc1cn([C@@H]2CC[C@H](CO)O2)c(=O)[nH]c1=O`, the EC50 in the assay on Hepatoma cell line (setting [3]) is over 10 µM; in the assay with MT2 (Homo sapiens, MT2), over 100 µM.

`Nc1ccn([C@H]2CC[C@@H](CO)O2)c(=O)n1` (stereo in doubt; form 1) [ZALCITABINE]: the EC50 came to 2.8 µM in the assay on Hepatoma cell line and 1.5 µM in the assay with MT2. Besides, the IC50 with CCRF-CEM [1] (ccrf-cem) was found to be 0.022 µM; in the assay with CCRF-CEM [2] (ccrf-cem) it was 28 µM.

Turning to `Nc1ccn([C@H]2CC[C@@H](CO)O2)c(=O)n1` (stereo in doubt; form 2) [ZALCITABINE], the values for the EC50 with Hepatoma cell line and with MT2 were 5 µM and over 100 µM, respectively.

For `Nc1nc(=O)n([C@H]2CC[C@H](CO)O2)cc1F`, the EC50 with Hepatoma cell line (setting [3]) was determined as 0.5 µM; in the assay on MT2 (Homo sapiens, MT2), 6 µM. The molecule also yielded an IC50 in the assay with CCRF-CEM [2] (Homo sapiens, CCRF-CEM) of over 100 µM.

Turning to `O=c1[nH]c(=O)n(C2CCC(CO)O2)cc1F` (stereo not drawn), the EC50 in the assay on Hepatoma cell line (setting [3]) is over 10 µM; with MT2 (Homo sapiens, MT2) it was over 100 µM. In the assay on CCRF-CEM [2] (Homo sapiens, CCRF-CEM), this molecule returned an IC50 of over 100 µM.

Consider `Nc1nc(=O)n([C@@H]2CC[C@H](CO)O2)cc1F` (stereo in doubt; form 2), for which the EC50 worked out at 0.01 µM in the assay on Hepatoma cell line and 0.5 µM with MT2. Also, the IC50 is over 100 µM with CCRF-CEM [1] (Homo sapiens, CCRF-CEM) and 67 µM with CCRF-CEM [2] (ccrf-cem).

Consider `O=c1ccn(C2CCC(CO)O2)c(=O)[nH]1` (stereo not drawn), for which the EC50 in the assay with Hepatoma cell line (setting [3]) is over 100 µM; with MT2 (Homo sapiens, MT2), over 100 µM. This molecule gave an IC50 in the assay with CCRF-CEM [2] (Homo sapiens, CCRF-CEM) of over 100 µM.

One may read the IC50 as the concentration that gives 50% inhibition.
